Results reported in ChEMBL document CHEMBL4196152, “Controlling Ca2+ Permeable α-Amino-3-hydroxy-5-methyl-4-isoxazolepropionic Acid (AMPA) Receptors with Photochromic Ion Channel Blockers” (J Med Chem, 2018).

Assays:
Assay type in all cases: cell-based
[1] = target: Glutamate receptor 1 (Rattus norvegicus) (UniProt P19490); experiment: Inhibition of rat GluA1 flip isoform expressed in Xenopus laevis oocytes assessed as inhibition of L-Glu-evoked currents at 100 nM under dark condition at -80 mV membrane potential by two electrode voltage-clamp assay
Summary of the method: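 TEVC on stage V–VI Xenopus laevis oocytes injected with GluA1 cRNA (13–46 nL) and recorded 1–3 days later at −80 mV and 23 °C. Bath solution (mM): 115 NaCl, 2 KCl, 5 HEPES, 1.8 BaCl₂, pH 7.6. Antagonist was co-applied with 300 µM L-glutamate in a dark room. Current was normalized to agonist alone; mean ± SEM, n = 3–16 oocytes.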

[2] = target: T1, Glutamate NMDA receptor; Grin1/Grin2a (Rattus norvegicus) (UniProt P35439+Q00959); experiment: Inhibition of rat GluN1a/GluN2A expressed in Xenopus laevis oocytes assessed as inhibition of L-Glu and Gly-evoked currents at 100 nM under dark condition at -80 mV membrane potential by two electrode voltage-clamp assay
Summary of the method: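 Xenopus laevis oocytes (stage V–VI) were injected with GluN1 and GluN2A cRNA at a 1:10 ratio. Two-electrode voltage clamp was done 1–3 days post-injection at −80 mV and 23 °C in 115 NaCl/2 KCl/5 HEPES/1.8 BaCl₂ (mM), pH 7.6. Antagonist was co-applied with 100 µM L-glutamate plus 100 µM glycine in a dark room. Current was normalized to agonist-only; mean ± SEM, n = 3–16.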

[3] = target: T1, Glutamate NMDA receptor; Grin1/Grin2a (Rattus norvegicus); experiment: Inhibition of rat GluN1a/GluN2A expressed in Xenopus laevis oocytes assessed as inhibition of L-Glu and Gly-evoked currents at 100 nM under illumination with blue light at 470 nanometer condition at -80 mV membrane potential by two electrode voltage-clamp assay
Summary of the method: (§1)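 Oocytes injected with a 1:10 GluN1:GluN2A cRNA ratio and clamped at −80 mV by TEVC, 23 °C. Bath: 115 NaCl, 2 KCl, 5 HEPES, 1.8 BaCl2 (mM), pH 7.6. Antagonist co-applied with 100 µM L-Glu plus 100 µM glycine; response normalized to agonist alone. Dark runs done in a dark room. IC50 fitted with a Hill equation to pooled data from 3–10 oocytes.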

Glutamate receptor 1 [4] = target: T2, Glutamate receptor 1 (Rattus norvegicus, UniProt P19490); experiment: Inhibition of rat GluA1 flip isoform expressed in Xenopus laevis oocytes assessed as inhibition of L-Glu-evoked currents under illumination with blue light at 470 nanometer at -80 mV membrane potential by two electrode voltage-clamp assay
Summary of the method: (§2)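 TEVC at −80 mV, 23 °C, on oocytes 1–3 days after cRNA injection. Bath: 115 NaCl, 2 KCl, 5 HEPES, 1.8 BaCl2 (mM), pH 7.6. Antagonist co-applied with 300 µM L-Glu; current normalized to agonist alone. Dark runs done in a dark room. IC50 from pooled data of 3–10 oocytes, fitted with a Hill equation. Single-concentration screens used 100 nM and 10 nM.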

[5] = target: T3, Glutamate NMDA receptor; Grin1/Grin2a (Rattus norvegicus, UniProt P35439+Q00959); experiment: Inhibition of rat GluN1a/GluN2A expressed in Xenopus laevis oocytes assessed as inhibition of L-Glu and Gly-evoked currents under dark condition at -80 mV membrane potential by two electrode voltage-clamp assay; summary of the method: as §1
Glutamate receptor 1 [6] = target: T2, Glutamate receptor 1; experiment: Inhibition of rat GluA1 flip isoform expressed in Xenopus laevis oocytes assessed as inhibition of L-Glu-evoked currents under dark condition at -80 mV membrane potential by two electrode voltage-clamp assay; summary of the method: as §2
[7] = target: Glutamate receptor 1 (Rattus norvegicus) (UniProt P19490); experiment: Inhibition of rat GluA1 flip isoform expressed in Xenopus laevis oocytes assessed as inhibition of L-Glu-evoked currents at 100 nM under illumination with blue light at 470 nanometer at -80 mV membrane potential by two electrode voltage-clamp assay; summary of the method: as §2
[8] = target: T1, Glutamate NMDA receptor; Grin1/Grin2a (Rattus norvegicus); experiment: Ratio of IC50 for inhibition of rat GluN1a/GluN2A expressed in Xenopus laevis oocytes under illumination with blue light at 470 nanometer condition to IC50 for inhibition of rat GluN1a/GluN2A expressed in Xenopus laevis oocytes under dark condition; summary of the method: as §1
[9] = target: T3, Glutamate NMDA receptor; Grin1/Grin2a; experiment: Inhibition of rat GluN1a/GluN2A expressed in Xenopus laevis oocytes assessed as inhibition of L-Glu and Gly-evoked currents under illumination with blue light at 470 nanometer condition at -80 mV membrane potential by two electrode voltage-clamp assay; summary of the method: as §1

Chain of Glutamate receptor 1 (Rattus norvegicus) (P19490 whole entry, canonical isoform): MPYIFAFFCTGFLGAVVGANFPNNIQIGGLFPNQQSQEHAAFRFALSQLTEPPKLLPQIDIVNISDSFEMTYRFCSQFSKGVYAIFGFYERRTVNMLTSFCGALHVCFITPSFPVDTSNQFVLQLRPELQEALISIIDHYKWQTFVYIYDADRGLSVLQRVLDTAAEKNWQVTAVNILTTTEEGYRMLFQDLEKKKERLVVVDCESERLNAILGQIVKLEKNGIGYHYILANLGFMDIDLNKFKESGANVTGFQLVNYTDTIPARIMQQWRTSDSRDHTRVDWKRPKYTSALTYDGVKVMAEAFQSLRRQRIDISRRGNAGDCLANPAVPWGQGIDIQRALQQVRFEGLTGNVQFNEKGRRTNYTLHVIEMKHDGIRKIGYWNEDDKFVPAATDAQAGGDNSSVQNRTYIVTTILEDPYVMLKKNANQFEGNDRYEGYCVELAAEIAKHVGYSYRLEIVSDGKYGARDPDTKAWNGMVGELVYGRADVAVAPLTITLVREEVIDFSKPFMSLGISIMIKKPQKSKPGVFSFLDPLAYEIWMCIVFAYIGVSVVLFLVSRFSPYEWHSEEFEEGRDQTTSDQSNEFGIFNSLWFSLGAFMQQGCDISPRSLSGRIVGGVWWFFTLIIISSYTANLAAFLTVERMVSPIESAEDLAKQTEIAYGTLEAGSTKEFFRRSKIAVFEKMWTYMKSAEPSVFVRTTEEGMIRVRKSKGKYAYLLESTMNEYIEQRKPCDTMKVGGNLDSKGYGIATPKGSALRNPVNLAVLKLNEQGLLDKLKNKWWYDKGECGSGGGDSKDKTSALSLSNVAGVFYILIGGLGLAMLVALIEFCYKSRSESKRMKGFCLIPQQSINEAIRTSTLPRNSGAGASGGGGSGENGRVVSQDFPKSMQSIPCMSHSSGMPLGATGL
T2 sequence (P19490 whole entry, canonical isoform): as above

inhibition [1] | Structure (SMILES) | other results
20 to 50% | CN(C)c1ccc(/N=N/c2ccc(C(=O)NCCCCCCCCCNCCCNC(=O)[C@@H](N)CCCNC(=N)N)cc2)cc1 | 
20 to 50% | CN(C)c1ccc(/N=N/c2cccc(C(=O)N[C@@H](CC(N)=O)C(=O)NCCCCCCCCCNCCCNC(=O)[C@@H](N)CCCNC(=N)N)c2)cc1 | 
20 to 50% | CCN(CC)c1ccc(/N=N/c2cccc(C(=O)NCCCCCCCCCNCCCNC(=O)[C@@H](N)CCCNC(=N)N)c2)cc1 | 
> 70% | CCN(CC)c1ccc(/N=N/c2cccc(C(=O)N[C@@H](CC(N)=O)C(=O)NCCCCNCCCCCCCCNC(=O)[C@@H](N)CCCNC(=N)N)c2)cc1 | 
 | N=C(N)NCCC[C@H](N)C(=O)NCCCCCCCCNCCCCNC(=O)[C@H](CC(N)=O)NC(=O)c1ccc(/N=N/c2ccccc2)cc1 | inhibition [2]: 70 to 80%
20 to 50% | CN(C)c1ccc(/N=N/c2cccc(C(=O)NCCCCCCCCCNCCCNC(=O)[C@@H](N)CCCNC(=N)N)c2)cc1 | 
20 to 50% | CCN(CC)c1ccc(/N=N/c2ccc(C(=O)N[C@@H](CC(N)=O)C(=O)NCCCCCCCCCNCCCNC(=O)[C@@H](N)CCCNC(=N)N)cc2)cc1 | 
> 70% | CN(C)c1ccc(/N=N/c2ccc(C(=O)N[C@@H](CC(N)=O)C(=O)NCCCCNCCCCCCCCNC(=O)[C@@H](N)CCCNC(=N)N)cc2)cc1 | 
20 to 50% | CN(C)c1ccc(/N=N/c2ccc(C(=O)N[C@@H](CC(N)=O)C(=O)NCCCCCCCCCNCCCNC(=O)[C@@H](N)CCCNC(=N)N)cc2)cc1 | 
> 70% | CN(C)c1ccc(/N=N/c2cccc(C(=O)N[C@@H](CC(N)=O)C(=O)NCCCCNCCCCCCCCNC(=O)[C@@H](N)CCCNC(=N)N)c2)cc1 | 
 | N=C(N)NCCC[C@H](N)C(=O)NCCCCCCCCNCCCCNC(=O)[C@H](CC(N)=O)NC(=O)c1cccc(/N=N/c2ccccc2)c1 | inhibition [2]: 70 to 80%
20 to 50% | CCN(CC)c1ccc(/N=N/c2ccc(C(=O)NCCCCCCCCCNCCCNC(=O)[C@@H](N)CCCNC(=N)N)cc2)cc1 | 
 | N=C(N)NCCC[C@H](N)C(=O)NCCCNCCCCCCCCCNC(=O)c1cccc(/N=N/c2ccccc2)c1 | inhibition [2]: 70 to 80%
20 to 50% | CCN(CC)c1ccc(/N=N/c2cccc(C(=O)N[C@@H](CC(N)=O)C(=O)NCCCCCCCCCNCCCNC(=O)[C@@H](N)CCCNC(=N)N)c2)cc1 | 

Structure (SMILES) | inhibition [1] | other results
CCN(CC)c1ccc(/N=N/c2ccc(C(=O)N[C@@H](CC(N)=O)C(=O)NCCCCCCCCNCCCCNC(=O)[C@@H](N)CCCNC(=N)N)cc2)cc1 | 60% | inhibition [3]: < 5%; inhibition [2]: < 5%; IC50 (Glutamate receptor 1 [4]): 61 nM; IC50 [5]: 1100 nM; IC50 (Glutamate receptor 1 [6]): 8 nM; inhibition [7]: 20%; Ratio IC50 [8]: 8; IC50 [9]: 1200 nM
